Assay results taken from PubChem BioAssay.
Activity calls are given as the source filed them.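 How the source made its calls, unless noted: active means viability at or below 10% of carrier control in both of two separate runs; inconclusive means viability at or below 10% in only one of the two runs; inactive means the rest.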

Columns and labels:
[1] = reduced viability of SK-BR-3 breast cancer cells – cell-based, 24 h, human, pilot screen (AID 572); conditions: SK-BR-3 viability, CellTiter-Glo luminescence, at 10 µM, stronger effect = lower value;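 further: compound exposure lasted between 18 and 24 h rather than exactly 24 h; 100% = carrier-treated control wells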
[2] = HUVEC growth inhibition – cell-based, human, primary screen (AID 575;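 active means viability at or below 30% in both replicate assays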;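 further: 100% = median of untreated cell wells with 0.1% DMSO on each plate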); conditions: HUVEC proliferation, CellTiter-Glo luminescence, 72 h; at 10 µM; stronger effect = lower value
In short: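 Material: primary human umbilical vein endothelial cells / Schedule: 72 h exposure, 37 °C, 5% CO2, 30 min RT equilibration / Signal: ATP-based CellTiter-Glo luminescent read / Read-out basis: percent of median DMSO-control luminescence / Control set: 32 DMSO-only cell-control wells (high), 32 MePR drug-control wells (low) per plate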

[3] = H69AR cell proliferation blockers – human, duplicate replicates, primary screen (AID 580;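 active means viability at or under a set limit in both replicates, limit being median viability minus 3 SD, cut at about 48% in these data, passing the limit was not always enough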;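 further: 100% = mean luminescence of untreated wells and 0% = no signal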); conditions: H69AR lung tumor cells viability, ATP luminescence, 72 h; at 10 µM; stronger effect = lower value
[4] = MRP1 drug-resistance reversers in H69AR cells – cell-based, doxorubicin co-treatment, pilot screen (AID 601;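 active means viability loss from added drug above about 55%, and viability with drug at most 40%, in both replicates, limit read from the data, passing the limit was not always enough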); conditions: CellTiter-Glo, 72 h, at 10 µM; for differential viability (reversal): stronger effect = higher value
[5] = yeast transport mutant growth inhibition pilot in 384-well plates, post-Golgi transport modulator project (AID 636; in the data active means inhibition above about 31%); conditions: absorbance 615 nm, about 18 h, stronger effect = higher value
[6] = growth suppression of yeast trafficking mutant, preliminary HTS, modulators of trafficking downstream of Golgi apparatus project, 1536-format plate, OD 615 nm (AID 637; in the data active means inhibition above about 30%); conditions: yeast transport mutant growth, absorbance 615 nm, 18 h; stronger effect = higher value
[7] = H69AR cells + 2 uM doxorubicin, measured here: viability with 2 uM doxorubicin, stronger effect = lower value
[8] = H69AR cells, compound alone cytotoxicity

Row | Structure (SMILES) | viability [1] | viability [2] | viability [3] | differential viability (reversal) ([4]; H69AR cells + 2 uM doxorubicin) | viability [4, 7] | viability [4, 8] | inhibition [5] | inhibition [6]
1 | Cc1ccc(S(=O)(=O)NCC(=O)OCN2C(=O)c3ccccc3C2=O)cc1 | 94% (inactive) | 99.6% (inactive) | 105% (inactive) | -10.3% (inactive) | 115% | 105% | -2.73% (inactive) | 0.16% (inactive)
2 | Cc1ccc2c(C)nc(NC3=NCN(C(C)C)CN3)nc2c1 | 106% (inactive) | 94.3% (inactive) | 84.3% (inactive) | -15.4% (inactive) | 99.7% | 84.3% | -5.89% (inactive) | 0.48% (inactive)
3 | COc1ccc(-n2nc3cc(C)c(N)c(Br)c3n2)cc1 | 74% (inactive) | 85.6% (inactive) | 65.5% (inactive) | -33.4% (inactive) | 98.9% | 65.5% | -6.3% (inactive) | -1.45% (inactive)
4 | N#CCc1ccc(NC(=O)Nc2cccc(Cl)c2)cc1 | 88% (inactive) | 76.9% (inactive) | 92.5% (inactive) | -12.1% (inactive) | 105% | 92.5% | -6.44% (inactive) | 2.73% (inactive)
5 | COc1ccc(C2/C(=C(/O)c3ccccc3)C(=O)C(=O)N2c2ncccn2)cc1OC (stereo not drawn) | 105% (inactive) | 101% (inactive) | 108% (inactive) | 8.68% (inactive) | 99.1% | 108% | -4.59% (inactive) | -2.55% (inactive)
6 | CCOC(=O)C1CCCN(C(=O)c2cc3c(-c4cccc(OC)c4)nn(C)c3s2)C1 (stereo not drawn) | 115% (inactive) | 56.1% (inactive) | 13.2% (active) | -69% (inactive) | 82.2% | 13.2% | -8.13% (inactive) | 1.64% (inactive)
7 | O=C(CCC1COc2ccccc2O1)NCC1COc2ccccc2O1 (stereo not drawn) | 125% (inactive) | 103% (inactive) | 87.8% (inactive) | 4.35% (inactive) | 83.4% | 87.8% | -6.3% (inactive) | 4.68% (inactive)
8 | CC(=O)Nc1ccc(S(=O)(=O)NCc2csc(-c3cccnc3)n2)cc1 | 97% (inactive) | 101% (inactive) | 97.6% (inactive) | -4.67% (inactive) | 102% | 97.6% | -1.69% (inactive) | 1.8% (inactive)
9 | COC(=O)C1=C(C)N(Cc2ccco2)C(=O)C1 | 96% (inactive) | 103% (inactive) | 96.1% (inactive) | 5.42% (inactive) | 90.7% | 96.1% | -7.53% (inactive) | 5.82% (inactive)
10 | CCCCC(=O)Nc1ccc(NC(=O)C2CC2)nc1 | 91% (inactive) | 108% (inactive) | 101% (inactive) | -4.46% (inactive) | 106% | 101% | -1.51% (inactive) | -1.13% (inactive)
11 | O=c1c2[nH]c3ccc(Cl)cc3c2ncn1Cc1ccccn1 | 94% (inactive) | 107% (inactive) | 101% (inactive) | 13.4% (inactive) | 87.9% | 101% | -3.33% (inactive) | -3.27% (inactive)
12 | CCOC(=O)c1cnc(C(C)(C)C)[nH]c1=O | 106% (inactive) | 102% (inactive) | 95.8% (inactive) | 7.84% (inactive) | 88% | 95.8% | -6.22% (inactive) | -0.91% (inactive)
13 | O=C(O)/C=C/c1ccc(O)c(O)c1 | 94% (inactive) | 69% (inactive) | 97.9% (inactive) | 5.39% (inactive) | 92.5% | 97.9% | -0.39% (inactive) | 1% (inactive)
14 | O=C(NCCCN1CCN(c2cccc(Cl)c2)CC1)c1ccc(N2CCCC2=O)cc1 | 69% (inactive) | 76.1% (inactive) | 89.1% (inactive) | -5.41% (inactive) | 94.5% | 89.1% | -1.1% (inactive) | 4.91% (inactive)
15 | COc1cc(S(=O)(=O)NC2CCCCC2C)ccc1Cl (stereo not drawn) | 83% (inactive) | 98.3% (inactive) | 92.4% (inactive) | -3.38% (inactive) | 95.8% | 92.4% | -7.81% (inactive) | 1.45% (inactive)
16 | Cc1cccc(NC(=O)C2CCCN2C(=O)OCC(C)C)c1C (stereo not drawn) | 96% (inactive) | 108% (inactive) | 92% (inactive) | 8.52% (inactive) | 83.5% | 92% | -4.86% (inactive) | -3.82% (inactive)
17 | C=CCn1c(SCC(=O)C(C)(C)C)nnc1-c1ccccn1 | 88% (inactive) | 94.4% (inactive) | 92.2% (inactive) | -0.455% (inactive) | 92.6% | 92.2% | -7.57% (inactive) | -3.64% (inactive)
18 | N#Cc1cnc(SCCc2ccccc2)nc1N | 78% (inactive) | 102% (inactive) | 97.8% (inactive) | 6.68% (inactive) | 91.2% | 97.8% | -5.14% (inactive) | 0% (inactive)

Row | Structure (SMILES) | viability [1] | viability [2] | viability [3] | differential viability (reversal) ([4]; H69AR cells + 2 uM doxorubicin) | viability [4, 7] | viability [4, 8] | inhibition [5] | inhibition [6]
19 | CC(=O)Nc1ccc(NC(=O)Cn2cc3c(n2)CCC(C)C3)cc1 (stereo not drawn) | 108% (inactive) | 103% (inactive) | 90.6% (inactive) | -4.05% (inactive) | 94.6% | 90.6% | -8.24% (inactive) | -8.73% (inactive)
20 | CC(=O)Nc1cc(NC(C)=O)cc(C(=O)OCC(=O)N2CC(C)OC(C)C2)c1 (stereo not drawn) | 94% (inactive) | 99.9% (inactive) | 102% (inactive) | 8.29% (inactive) | 94.1% | 102% | -6.62% (inactive) | -3.64% (inactive)
21 | Cc1occc1-c1nc(-c2ccncc2)no1 | 79% (inactive) | 83.2% (inactive) | 95.4% (inactive) | 2.9% (inactive) | 92.5% | 95.4% | 0.96% (inactive) | -8.87% (inactive)
22 | CC(C)NCC(O)COc1ccc(CC(N)=O)cc1 (stereo not drawn) | 88% (inactive) | 87.5% (inactive) | 88.1% (inactive) | -0.64% (inactive) | 88.7% | 88.1% | 1.95% (inactive) | -2.67% (inactive)
23 | COC(=O)C1CCN(C(=O)CN2C(=O)NC(CCc3ccccc3)C2=O)CC1 (stereo not drawn) | 119% (inactive) | 94.2% (inactive) | 91.7% (inactive) | 0.73% (inactive) | 90.9% | 91.7% | -1.92% (inactive) | 3.87% (inactive)
24 | O=C1[C@@H]2C(c3ccccc3Cl)=NO[C@@H]2C(=O)N1Cc1ccccc1 | 96% (inactive) | 116% (inactive) | 104% (inactive) | 4.24% (inactive) | 100% | 104% | -6.76% (inactive) | 3.09% (inactive)
25 | N#CC1=C(N)OC2=C(C(=O)CCC2)C1CCc1ccccc1 (stereo not drawn) | 98% (inactive) | 91.9% (inactive) | 103% (inactive) | 14.2% (inactive) | 89.3% | 103% | -6.08% (inactive) | 1.64% (inactive)
26 | CS(=O)(=O)N(CC(=O)NCCSCc1cccc(Cl)c1)c1ccc2c(c1)OCO2 | 94% (inactive) | 97.9% (inactive) | 93.4% (inactive) | -4.33% (inactive) | 97.8% | 93.4% | -2.21% (inactive) | -2.62% (inactive)
27 | COc1cccc(NC(=O)c2ccccc2NS(C)(=O)=O)c1 | 86% (inactive) | 91.8% (inactive) | 91.9% (inactive) | 4.45% (inactive) | 87.5% | 91.9% | -5.89% (inactive) | -3.45% (inactive)
28 | CCc1nn(CC(=O)N2CCN(Cc3ccc4c(c3)OCO4)CC2)c(=O)c2cc3occc3n12 | 87% (inactive) | 100% (inactive) | 91.8% (inactive) | -2.36% (inactive) | 94.2% | 91.8% | 0.14% (inactive) | -4.55% (inactive)
29 | Cc1ccc(NC(=O)CN(C)S(=O)(=O)c2cccc3nsnc23)cc1Cl | 103% (inactive) | 83.3% (inactive) | 84.5% (inactive) | -7.79% (inactive) | 92.2% | 84.5% | 1.76% (inactive) | -3.09% (inactive)
30 | CCc1nnc(NC(=O)CSc2nnc(-c3cc4ccccc4cc3O)n2CC)s1 | 84% (inactive) | 78.4% (inactive) | 90.1% (inactive) | 1.08% (inactive) | 89.1% | 90.1% | -1.95% (inactive) | -3.28% (inactive)
31 | CN(C)c1nc(OCCOC(=O)Nc2ccc(Cl)cc2Cl)nc(N(C)C)n1 | 70% (inactive) | 103% (inactive) | 96.3% (inactive) | 16.4% (inactive) | 79.9% | 96.3% | -5.21% (inactive) | 2.91% (inactive)
32 | Cc1ccc(C)c(N(CC(=O)NC2CCCC2)C(=O)CCCC(=O)Nc2ccccn2)c1 | 99% (inactive) | 81.6% (inactive) | 102% (inactive) | 13.7% (inactive) | 87.8% | 102% | -1.82% (inactive) | -2.95% (inactive)
33 | COc1ccc(S(=O)(=O)Nc2ccc(Cl)cn2)c(C)c1C | 100% (inactive) | 107% (inactive) | 88.5% (inactive) | 0.69% (inactive) | 87.8% | 88.5% | -0.93% (inactive) | 0% (inactive)
34 | Cc1c(Cl)cccc1Nc1ccccc1C(=O)O | 108% (inactive) | 56.7% (inactive) | 111% (inactive) | 9% (inactive) | 102% | 111% | -1.17% (inactive) | 5.33% (inactive)
35 | COc1cccc(CC(=O)Nn2c(C)nc3ccccc3c2=O)c1 | 83% (inactive) | 115% (inactive) | 99.3% (inactive) | 11.8% (inactive) | 87.5% | 99.3% | -3.07% (inactive) | -5.27% (inactive)
36 | Cn1c(=O)[nH]c(=O)c2c1nc(Br)n2Cc1ccccc1F | 116% (inactive) | 78% (inactive) | 86.9% (inactive) | 16.6% (inactive) | 70.2% | 86.9% | 3.15% (inactive) | 3.87% (inactive)
